{
  "source": "ChEMBL document CHEMBL4837188",
  "about": "“Identification of Novel Tricyclic Benzo[1,3]oxazinyloxazolidinones as Potent Antibacterial Agents with Excellent Pharmacokinetic Profiles against Drug-Resistant Pathogens” (J Med Chem, 2021)",
  "key": {"[1]": {"experiment": "Metabolic stability in CD-1 mouse liver microsomes assessed as substrate remaining in presence of NADPH incubated for 30 mins by LC-MS analysis", "assay_type": "ADME, Microsome", "conditions": "read-out: Stabilty", "procedure,_shortened": "(§1)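 Microsomes from male CD-1 mouse or pooled human, 1 mg/mL protein in 0.05 M phosphate buffer pH 7.4. Compound at final 0.1 μM with DMSO cosolvent. Incubated at 37 °C with 1 mM NADPH, or with buffer in place of NADPH. Sampled at 0 and 30 min and quenched with acetonitrile. LC−MS measurement; substrate remaining at 30 min normalized to time zero.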"}, "[2]": {"experiment": "Metabolic stability in CD-1 mouse liver microsomes incubated for 30 mins by LC-MS analysis", "assay_type": "ADME, Microsome", "conditions": "CD-1, mouse, liver microsomes, read-out: Stabilty", "procedure,_shortened": "as §1"}, "[3]": {"experiment": "Metabolic stability in pooled human liver microsomes incubated for 30 mins by LC-MS analysis", "assay_type": "ADME, Microsome", "conditions": "read-out: Stabilty", "procedure,_shortened": "as §1"}, "[4]": {"test_system": "Mycobacterium tuberculosis", "experiment": "Antitubercular activity against Mycobacterium tuberculosis H37Rv assessed as inhibition of bacterial growth incubated for 7 days by MABA", "assay_type": "functional", "conditions": "Mycobacterium tuberculosis, H37Rv, 168 h, time 7 day; read-out: MIC", "procedure,_shortened": "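Microplate alamar blue assay. H37Rv or clinical isolates were grown to late log phase in 7H9 broth with glycerol, Tween 80 and ADC, then 2 × 10⁵ CFU added to two-fold dilutions. Final range 32–0.5 μg/mL, lowered to 2–0.016 μg/mL for active compounds. 37 °C, 7 days, then alamar blue 16 h. Fluorescence 530/590 nm. MIC is the lowest concentration giving ≥90% reduction; INH and RFP were controls.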"}, "Staphylococcus aureus [5]": {"test_system": "Staphylococcus aureus", "experiment": "Antibacterial activity against Staphylococcus aureus ATCC 29213 assessed as inhibition of bacterial growth incubated for 18 hrs by broth microdilution method", "assay_type": "functional", "procedure,_shortened": "(§2)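 Broth microdilution in 96-well plates. Media: cation-adjusted Mueller−Hinton broth for S. aureus, brain heart infusion for VRE, Mueller−Hinton broth for the other strains. Incubated at 37 °C for 18 h, then A600 read. Percent growth inhibition calculated against 1% DMSO vehicle.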"}, "[6]": {"test_system": "Staphylococcus epidermidis", "experiment": "Antibacterial activity against methicillin resistant Staphylococcus epidermidis assessed as bacterial growth inhibition after 18 hrs by broth microdilution method", "assay_type": "functional"}, "Staphylococcus aureus [7]": {"test_system": "Staphylococcus aureus", "experiment": "Antibacterial activity against vancomycin intermediate Staphylococcus aureus assessed as bacterial growth inhibition after 18 hrs by broth microdilution method", "assay_type": "functional"}, "Enterococcus faecalis [8]": {"test_system": "Enterococcus faecalis", "experiment": "Antibacterial activity against Enterococcus faecalis ATCC 29212 assessed as bacterial growth inhibition after 18 hrs by broth microdilution method", "assay_type": "functional", "procedure,_shortened": "as §2"}, "Enterococcus faecalis [9]": {"test_system": "Enterococcus faecalis", "experiment": "Antibacterial activity against linezolid resistant Enterococcus faecalis assessed as bacterial growth inhibition after 18 hrs by broth microdilution method", "assay_type": "functional"}, "Vero": {"test_system": "Vero", "experiment": "Cytotoxicity against african green monkey Vero cells after 48 hrs by MTT assay", "assay_type": "cell-based", "conditions": "Chlorocebus sabaeus", "procedure,_shortened": "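Vero cells grown in RPMI1640 with 10% FBS at 37 °C, 5% CO2. Cells diluted to 4 × 10⁵ cells/mL. Compounds given as three-fold serial dilutions, final 64−0.26 μg/mL, for 48 h at 37 °C. Monolayers washed with warm HBSS, then MTT added for 4 h. Absorbance read at 492 nm.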"}, "[10]": {"experiment": "Elimination half life in BALB/c mouse at 1 mg/kg, iv measured upto 24 hrs by LC-MS/MS analysis", "assay_type": "ADME, organism-based", "conditions": "in vivo, read-out: beta t1/2 (converted)", "procedure,_shortened": "(§3)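 Female BALB/c mice, 16−21 g, three per route. Oral dosing at 10 mg/kg as a 5 mg/mL suspension in 0.5% carboxymethyl cellulose. IV dosing at 1 mg/kg as a 1 mg/mL solution in 10% DMSO/50% PEG400/40% water. Blood sampled 15 min to 24 h after oral dosing and 5 min to 24 h after iv. LC/MS/MS quantification in ESI positive mode. Noncompartmental analysis; F = (AUCpo×dose_iv)/(AUCiv×dose_po)×100%.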"}, "[11]": {"experiment": "Tmax in BALB/c mouse at 10 mg/kg, po measured upto 24 hrs by LC-MS/MS analysis", "assay_type": "ADME, organism-based", "conditions": "in vivo", "procedure,_shortened": "as §3"}, "[12]": {"experiment": "AUC (0 to t) in BALB/c mouse at 1 mg/kg, iv measured upto 24 hrs by LC-MS/MS analysis", "assay_type": "ADME, organism-based", "parameters": "route intravenous, dose 1 mg/kg, time <=24", "conditions": "in vivo", "procedure,_shortened": "as §3"}, "[13]": {"experiment": "AUC (0 to t) in BALB/c mouse at 10 mg/kg, po measured upto 24 hrs by LC-MS/MS analysis", "assay_type": "ADME, organism-based", "parameters": "route oral, dose 10 mg/kg, time <=24", "conditions": "in vivo", "procedure,_shortened": "as §3"}, "[14]": {"experiment": "AUC (0 to infinity) in BALB/c mouse at 1 mg/kg, iv measured upto 24 hrs by LC-MS/MS analysis", "assay_type": "ADME, organism-based", "parameters": "route intravenous, dose 1 mg/kg, time <=24", "conditions": "in vivo", "procedure,_shortened": "as §3"}, "[15]": {"experiment": "AUC (0 to infinity) in BALB/c mouse at 10 mg/kg, po measured upto 24 hrs by LC-MS/MS analysis", "assay_type": "ADME, organism-based", "parameters": "route oral, dose 10 mg/kg, time <=24", "conditions": "in vivo", "procedure,_shortened": "as §3"}, "[16]": {"experiment": "Clearance in BALB/c mouse at 1 mg/kg, iv measured upto 24 hrs by LC-MS/MS analysis", "assay_type": "ADME, organism-based", "conditions": "in vivo", "procedure,_shortened": "as §3"}, "[17]": {"experiment": "Oral bioavailability in BALB/c mouse at 10 mg/kg measured upto 24 hrs by LC-MS/MS analysis", "assay_type": "ADME, organism-based", "conditions": "in vivo", "procedure,_shortened": "as §3"}},
  "data": [
    {"smiles": "CC(=O)NC[C@@H]1OC(=O)N2Cc3cc(-c4ccc(C#N)nc4)c(F)cc3O[C@@H]12", "values": [
      {"measurement": "remaining at 0.5 h", "setting": "[1]", "result": 95.5, "unit": "%"},
      {"measurement": "remaining at 0.5 h", "setting": "[2]", "result": 108, "unit": "%"},
      {"measurement": "remaining at 0.5 h", "setting": "[3]", "result": 106, "unit": "%"},
      {"measurement": "MIC", "setting": "[4]", "result": 0.4, "unit": "µg/mL"},
      {"measurement": "MIC", "setting": "Staphylococcus aureus [5]", "result": 0.125, "unit": "µg/mL"},
      {"measurement": "MIC", "setting": "[6]", "result": 1, "unit": "µg/mL"},
      {"measurement": "MIC", "setting": "Staphylococcus aureus [7]", "result": 0.25, "unit": "µg/mL"},
      {"measurement": "MIC", "setting": "Enterococcus faecalis [8]", "result": 0.5, "unit": "µg/mL"},
      {"measurement": "MIC", "setting": "Enterococcus faecalis [9]", "result": 1, "unit": "µg/mL"},
      {"measurement": "IC50", "setting": "Vero", "result": "> 64", "unit": "µg/mL"},
      {"measurement": "half-life", "setting": "[10]", "result": 4.08, "unit": "h"},
      {"measurement": "Tmax", "setting": "[11]", "result": 1.33, "unit": "h"},
      {"measurement": "AUC(0-t) at 24 h", "setting": "[12]", "result": 6080, "unit": "ng·h/mL"},
      {"measurement": "AUC(0-t) at 24 h", "setting": "[13]", "result": 77600, "unit": "ng·h/mL"},
      {"measurement": "AUC(0-inf)", "setting": "[14]", "result": 6160, "unit": "ng·h/mL"},
      {"measurement": "AUC(0-inf)", "setting": "[15]", "result": 78700, "unit": "ng·h/mL"},
      {"measurement": "clearance", "setting": "[16]", "result": 2.71, "unit": "mL/min/kg"},
      {"measurement": "bioavailability", "setting": "[17]", "result": 128, "unit": "%"}
    ]}
  ]
}
